For one series, the system named is HP1α. As to conditions: ref [27]; cited from earlier work.
Series [1] deals with T1, HP1α-DNA condensates (Homo sapiens, UniProt P45973). The series can be described thus: FRAP of Alexa-488 labeled HP1α in HP1α-DNA condensates. As to conditions: for FRAP dynamics of HP1α, in words: HP1α-DNA condensates, all three DNA lengths, no histone peptide. The class given is physicochemical. The gist of the method:
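Alexa-488 maleimide-labeled HP1α (~1%) mixed with unlabeled protein to 20uM in 70mM KCl, 20mM HEPES, 1mM DTT, pH 7.4. DNA 40nM (2.5kbp) to 9nM (10kbp), with or without H3K9me3 peptide up to 42μM, at 23°C. A 0.5–1um area bleached on a spinning-disc confocal. Recovery was fitted to an exponential to give mobile fraction (I0) and half-time ln(2)/β.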

Series [2] concerns the target T1, HP1α-DNA condensates. Nature of the series: Microrheology. The class given is physicochemical. The method in brief: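 HP1α at 20 μM with 40nM 2.5kbp, 20nM 4kbp or 9nM 10kbp DNA, with or without 10 or 42μM H3K9me3 peptide. 200nm carboxylated fluorescent beads were embedded and tracked on a spinning-disc confocal (x63/1.4NA oil) at 200ms interval, 1000 frames, 10–50ms exposure, 23°C ± 2°C. Beads near boundaries were avoided. 2D MSD was time- and ensemble-averaged, and α was taken as the log-log slope versus lag time.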

In series [3] the test system is DNA (2.5kbp, 4kbp, 10kbp). The series can be described thus: Phase separation of HP1α with DNA of different length. The class given is physicochemical. The gist of the method: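 HP1α was 0.22um-filtered, buffer-exchanged and mixed with dsDNA to 20uM HP1α (12.5–20μM tested) and nanomolar DNA. Buffer was 70mM KCl, 20mM HEPES, 1mM DTT, pH 7.5, in a 7ul reaction at 23°C on Pluronic F-127–treated slides. Imaging used wide-field DIC with a ×40 air objective at t=0 and 60 min.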

Setting [4] is: 70mM KCl, 20mM HEPES, 1mM DTT, pH 7.5.
Setting [5] is: with HP1α 12.5μM-20μM, 70mM KCl, 20mM HEPES, 1mM DTT, pH 7.5.

The values that follow come from article PMC10871333 (bioRxiv, 2024).

Where “and” joins values, the source holds several entries; their conditions need not be identical. Equal values may be shown once.

T1 sequence (P45973 whole entry): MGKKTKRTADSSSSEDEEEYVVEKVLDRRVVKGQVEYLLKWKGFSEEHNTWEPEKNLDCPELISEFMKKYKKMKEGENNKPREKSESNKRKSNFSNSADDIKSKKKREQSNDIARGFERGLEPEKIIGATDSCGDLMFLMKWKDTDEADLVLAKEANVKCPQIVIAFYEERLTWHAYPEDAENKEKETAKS

In the case of “H3K4me3: human N-terminal histone H3 tail (residues 1–22) with trimethylation of lysine 4, purchased from Bachem”, in the series on HP1α, the “binding of HP1α chromodomain to histone H3 mark” value (shortened to “binding of HP1α chromodomain”) is reported as “does not bind”.
On to “H3K9me3: human N-terminal histone H3 tail (residues 1–22) with trimethylated lysine 9, purchased from Bachem [reference compound]”, for which, in the series with HP1α, the “binding of HP1α chromodomain” value is “recognizes and binds specifically”. For the same substance, the “mobile fraction of HP1α in condensates with peptide, 10μM peptide” value with HP1α-DNA condensates [1] (H3K9me3 peptide 10μM, Alexa488-HP1α, 2.5kbp DNA condensates, FRAP) is reported as ~ 100%. Further, in the series with HP1α-DNA condensates [2] (2.5kb DNA condensates), the “decrease in α with H3K9me3 compared with lengthening the DNA to 10kbp” value is on record as “more pronounced”.
With “HP1α: Recombinantly expressed and purified HP1α (MW = 22kDa) from Biomatik Corporation”, the “FRAP dynamics of HP1α, in words” value with HP1α-DNA condensates [1] is on record as “remain dynamic”. The “FRAP dynamics of HP1α, in words” value with HP1α-DNA condensates [1] (listed as HP1a) was “rapid recovery”. Further, the “average diffusive exponent α, 10kbp DNA condensates” value with HP1α-DNA condensates [2] (20 μM HP1α and 9nM 10kbp DNA, no peptide, 200nm beads, 200ms interval, 23°C) amounted to 0.58±0.05. In the series with HP1α-DNA condensates [2] (20 μM HP1α and 20nM 4kbp DNA, no peptide, 200nm beads, 200ms interval, 23°C), the “average diffusive exponent α, 4kbp DNA condensates” value is on record as 0.72±0.02. Moreover, the “diffusive exponent α, 2.5kbp DNA condensates” value with HP1α-DNA condensates [2] (20 μM HP1α and 40nM 2.5kbp DNA, no peptide, 200nm beads, 200ms interval, 23°C) was 0.85±0.06 and ~ 0.85±0.06. The “morphology with 4kbp DNA (9nM or 15nM) at t=0min and t=60min” value in series [3] (20μM HP1α, DIC 40x) was “spherical condensates can be seen”. Further, the “morphology change with 10kbp DNA (9nM or 15nM) over 1hour” value in series [3] (20μM HP1α, t=0min and t=60min, DIC 40x) is recorded as “changes in the morphology (from asymmetric to spherical)”. Moreover, in series [3] (setting [4]), the “assembly morphology with 10kbp DNA” value is “assemblies with an asymmetric morphology were initially observed before transitioning to spherical droplets”; the “droplet morphology with 2.5kbp and 4kbp DNA” value was “spherical droplets appeared instantaneously”; the “time of transition from asymmetric to spherical droplets with 10kbp DNA” value was not above 1 h. In series [3] (same HP1α concentration, 70mM KCl, 20mM HEPES, 1mM DTT, pH 7.5), the “solubility / phase behavior of HP1α in the absence of DNA” value was “remains soluble”. Further, the “phase separation with DNA” value in series [3] (three DNA lengths (2500, 4000, 10000 bp) at nanomolar concentrations, 70mM KCl, 20mM HEPES, 1mM DTT, pH 7.5, 23°C, DIC 40x) is on record as “undergoes phase separation”. Also, in series [3] (setting [5]), the “DNA concentration inducing phase separation, 2500 bp DNA” value is recorded as 30 nM and the “DNA concentration inducing phase separation, 10000 bp DNA” value was found to be 9 nM.
“unmodified H3: unmodified human N-terminal histone H3 tail (residues 1–22), purchased from Bachem”: in the series with HP1α, the “binding of HP1α chromodomain” value is “does not bind”.
